From PubChem BioAssay
p97 ATPase inh – inhibitors of human p97 ATPase, primary screen, biochemical | hit rate 0.42% among 220,000 | inhibition, % at 8 µM | AID 1481, 2009 | recombinant p97 ATPase, Kinase-Glo ATP luminescence, 3 h; in the data active = inhibition above about 15%
14-3-3 Bad inh – inhibitors of 14-3-3 zeta/Bad binding, primary screen, biochemical, TR-FRET, bovine 14-3-3 zeta | TR-FRET 14-3-3zeta/Dy647-pBad peptide displacement, 1 h | inhibition, % at 21.7 µM | hit rate 0.71% among 220,000 | AID 781, 2007;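 active = inhibition above about 70%, limit read from the data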
UBC9 SUMO inh – inhibitors of in vitro SUMOylation cascade, primary screen, biochemical, HTRF, uHTS; HTRF SUMOylation assay, SAE1/SAE2 + UBC9; inhibition, % at 35 µM; hit rate 0.36% among 290,000; AID 2006, 2009; in the data active = inhibition above about 50%, passing the limit was not always enough
eIF4E-4G inh – eIF4E–eIF4G protein interaction inhibitors, primary screen, biochemical, uHTS, TR-FRET, eIF4GI fragment. TR-FRET eIF4E-eIF4GI(517-606) binding, 2 h. inhibition, % at 21.7 µM. hit rate 0.37% among 220,000
Target sequence (P63073 whole entry, looked up, the tested form may be a part): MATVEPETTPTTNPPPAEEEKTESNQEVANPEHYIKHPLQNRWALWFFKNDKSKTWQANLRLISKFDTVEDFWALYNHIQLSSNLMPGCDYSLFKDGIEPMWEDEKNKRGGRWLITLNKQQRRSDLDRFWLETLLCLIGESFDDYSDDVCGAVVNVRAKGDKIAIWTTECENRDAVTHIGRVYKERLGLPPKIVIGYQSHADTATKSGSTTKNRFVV
Target sequence (Q04637 whole entry, looked up, the tested form may be a part): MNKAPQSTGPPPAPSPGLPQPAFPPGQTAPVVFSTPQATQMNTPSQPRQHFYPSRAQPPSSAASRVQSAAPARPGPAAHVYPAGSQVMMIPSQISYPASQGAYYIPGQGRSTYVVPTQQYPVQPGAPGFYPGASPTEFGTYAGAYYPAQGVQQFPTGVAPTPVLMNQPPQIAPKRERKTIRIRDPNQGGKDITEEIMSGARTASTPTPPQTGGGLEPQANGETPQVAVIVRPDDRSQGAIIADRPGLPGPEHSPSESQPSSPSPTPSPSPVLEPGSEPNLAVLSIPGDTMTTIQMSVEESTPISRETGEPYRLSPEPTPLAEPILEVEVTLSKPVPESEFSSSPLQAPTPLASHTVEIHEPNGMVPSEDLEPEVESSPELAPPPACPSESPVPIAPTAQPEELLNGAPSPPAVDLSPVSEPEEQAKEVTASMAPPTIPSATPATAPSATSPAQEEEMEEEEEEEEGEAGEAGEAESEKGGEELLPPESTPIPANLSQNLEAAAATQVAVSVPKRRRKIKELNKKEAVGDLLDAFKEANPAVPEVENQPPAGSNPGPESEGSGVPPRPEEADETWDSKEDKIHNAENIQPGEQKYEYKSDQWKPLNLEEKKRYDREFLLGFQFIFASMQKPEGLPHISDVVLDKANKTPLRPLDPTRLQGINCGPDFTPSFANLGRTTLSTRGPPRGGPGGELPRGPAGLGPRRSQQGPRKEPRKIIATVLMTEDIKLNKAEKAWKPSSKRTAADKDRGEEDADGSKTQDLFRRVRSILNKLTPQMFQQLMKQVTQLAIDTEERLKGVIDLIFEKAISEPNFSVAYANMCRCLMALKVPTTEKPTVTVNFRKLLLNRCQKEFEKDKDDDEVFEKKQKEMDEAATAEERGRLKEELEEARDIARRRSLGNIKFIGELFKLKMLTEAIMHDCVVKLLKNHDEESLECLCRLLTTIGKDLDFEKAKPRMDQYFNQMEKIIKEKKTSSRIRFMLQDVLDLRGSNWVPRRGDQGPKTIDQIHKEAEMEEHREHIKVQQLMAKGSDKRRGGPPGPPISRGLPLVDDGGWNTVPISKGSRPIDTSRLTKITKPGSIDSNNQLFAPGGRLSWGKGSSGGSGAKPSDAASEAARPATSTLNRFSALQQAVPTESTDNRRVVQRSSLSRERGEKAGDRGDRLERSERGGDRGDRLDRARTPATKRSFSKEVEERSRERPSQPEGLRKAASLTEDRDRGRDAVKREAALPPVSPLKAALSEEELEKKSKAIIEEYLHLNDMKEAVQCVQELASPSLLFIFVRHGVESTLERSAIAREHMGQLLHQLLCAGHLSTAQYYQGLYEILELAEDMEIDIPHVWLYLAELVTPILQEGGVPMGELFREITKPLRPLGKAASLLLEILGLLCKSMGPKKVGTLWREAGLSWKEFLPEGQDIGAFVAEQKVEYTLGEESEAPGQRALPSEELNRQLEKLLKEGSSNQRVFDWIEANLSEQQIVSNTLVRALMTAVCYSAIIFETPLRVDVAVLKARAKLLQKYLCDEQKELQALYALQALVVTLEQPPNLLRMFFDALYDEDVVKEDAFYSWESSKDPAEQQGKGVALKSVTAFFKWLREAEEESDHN
Tb MetRS inh – T. brucei MetRS inhibitors, primary screen, biochemical, luminescence. hit rate 0.4% among 360,000. inhibition, % at 11.9 µM. purified T. brucei MetRS, ATP depletion, Kinase-Glo luminescence. methionyl-tRNA synthetase (Trypanosoma brucei brucei);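 active = inhibition above a per-plate cutoff of the control wells' mean inhibition plus 3 SD, cut at about 5.5% in these data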
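Dosing: 11.9 µM compound single dose, 0.9% DMSO; Assay system: purified T. brucei MetRS enzyme; Measured by: Kinase-Glo luciferase luminescence reporting remaining unconsumed ATP; Schedule: 15 min plus 2 h at 25 °C.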
p47phox inh – p47phox/p22phox peptide binding inhibitors, primary screen, biochemical, uHTS, NADPH oxidase regulatory subunit. hit rate 0.53% among 220,000. Neutrophil cytosol factor 1 (Homo sapiens), P14598. fluorescence polarization, 2 h. inhibition, % at 24.7 µM
p97 inh conf – p97 ATPase inhibitors, retest, confirmation, biochemical; hit rate 44% among 760; inhibition, % at 8 µM; recombinant p97 ATPase, Kinase-Glo ATP luminescence; shares compounds with p97 ATPase inh; AID 1517, 2009;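 active = percent inhibition of p97 ATPase above a set limit, the primary screen's mean plus 3 SD, cut at about 15% in these data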
Hits are given with their value; 0 = inactive; - = no result given. Compounds with a hit are over-represented: about 1.6% of the library has one in this group of screens.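 Rule for the calls, unless noted: active = inhibition above about 30% (limit read from the data); inactive = the rest.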

SMILES	p97 ATPase inh	14-3-3 Bad inh	UBC9 SUMO inh	eIF4E-4G inh	Tb MetRS inh	p47phox inh	p97 inh conf
Cc1ccc2[nH]cc(C(=O)CCl)c2c1	33	0	0	0	0	0	46
CC(=O)Nc1cccc(-c2nc3ccc(NC(C)=O)cc3s2)c1	15.7	0	0	0	0	0	0
CC(C)(C)OC(=O)N/N=C/c1cccn1-c1ccc([N+](=O)[O-])cc1	16	0	0	0	0	0	0
Cc1ccc(S(=O)(=O)N2CCN(c3nccnc3C#N)CC2)cc1	0	0	0	0	0	0	-
CCOc1ccc(N(C)c2ccc(/C=C3/SC(=S)NC3=O)cc2)cc1	-	-	0	-	0	-	-
CC(=O)Nc1c(S(=O)(=O)c2ccccc2)c2nc3ccccc3nc2n1Cc1ccccc1	0	0	0	0	0	0	-
O=C(/C=C/[C@H]1O[C@@H](n2ccc(=O)[nH]c2=O)[C@H](O)[C@@H]1O)NCCCc1ccccc1	-	-	-	-	0	-	-
C/C(=N\Nc1ccc(S(=O)(=O)N2CCOCC2)cc1[N+](=O)[O-])C(C)C	0	0	0	0	0	0	-
COc1cccc(C(NC(C)=O)c2nc(-c3cccc(F)c3)cs2)c1 (centres undefined)	-	-	-	-	0	-	-
O=S(=O)(Nc1c(S(=O)(=O)c2ccccc2)c2nc3ccccc3nc2n1C1CCCCC1)c1ccccc1	20	0	99	0	0	0	0
COc1ccc(NC(=O)NC2CCCCC2C)cc1 (centres undefined)	0	0	0	0	0	0	-
C=CCn1c(NS(=O)(=O)c2ccccc2)c(S(=O)(=O)c2ccc(C)cc2)c2nc3ccccc3nc21	31	0	-	0	0	0	29
CN(C)/C=C/c1c([N+](=O)[O-])c2ccc(O)cc2n1-c1ccccc1	26	0	0	0	0	0	0
O=C1NC(c2ccc(Cl)c([N+](=O)[O-])c2)Nc2ccccc21 (centres undefined)	0	0	0	0	0	0	-
CN1c2ccccc2C(C)(C)C12C=Nc1c(cc(N3CCOCC3)c3ccccc13)O2 (centres undefined)	29	0	0	0	0	0	0
Cc1ccc2c(C(=O)CCl)c(C)[nH]c2c1	36	0	0	0	0	0	40
C#CCOCCOCCOCCNc1nc(N2CCN(C(=O)[C@H](Cc3ccc(O)cc3)n3cc([C@@H](N)C(C)CC)nn3)CC2)nc(N2CCN(C(=O)[C@H](Cc3cc4ccccc4[nH]3)n3cc([C@@H](N)C(C)CC)nn3)CC2)n1 (some centres undefined)	25	0	0	0	0	-	0
Cc1cc(C)n2c(NCc3ccccc3)c(-c3cc4ccccc4o3)nc2n1	-	-	-	-	0	-	-
CC(C)(C)NC(=O)C(CCc1ccccc1)n1c(=O)c(-c2cc3ccccc3[nH]2)nc2ccccc21 (centres undefined)	-	-	-	-	0	-	-
CCCCNC(=O)c1nc(C2CCNCC2)oc1-c1ccccc1	-	-	-	-	0	-	-
O=C(O[C@@H]1OC2COC(=O)c3cc(O)c(O)c(O)c3-c3c(cc(O)c(O)c3O)C(=O)O[C@@H]([C@H]1O)[C@@H]2O)c1cc(O)c(O)c(O)c1	38	0	89	0	0	0	60
O=C(NC1CCCC1)C1C(c2ccc(C(F)(F)F)cc2)=Nc2ccccc2N1C(=O)c1cc2ccccc2[nH]1 (centres undefined)	-	-	-	-	0	-	-
Cc1ccc(-c2nc3c(c(=O)c4ccccc4n3C)c(=O)n2Cc2ccco2)cc1	48	0	0	0	0	0	17
Cc1ccc(C(=O)c2c(C)oc3c2C(=O)C(=O)c2ccccc2-3)cc1	21.6	0	91.5	0	0	0	19.5
CC(=O)N1CCc2cc(Br)cc(S(=O)(=O)N3CCN(c4ccccn4)CC3)c21	0	-	0	-	0	-	-
SMILES	p97 ATPase inh	14-3-3 Bad inh	UBC9 SUMO inh	eIF4E-4G inh	Tb MetRS inh	p47phox inh	p97 inh conf
c1ccc2[nH]c(CSc3nnc(-c4ccncc4)o3)nc2c1	0	0	0	0	0	0	-
NC(=S)NNc1cccc2cccnc12	16	0	92	0	0	0	0
O=C(/C=C1\NC2(CCCC2)Cc2ccccc21)N1CCOCC1	0	0	0	0	0	0	-
C=CCCCCCCCCC(=O)Nc1ncccn1	0	0	0	0	0	0	-
O=C(Oc1ccccc1C(=O)Nc1ccccc1)c1ccccc1Br	22.8	0	0	0	0	0	30.4
c1ccc(Nc2nc(NCc3ccco3)c3ccccc3n2)cc1	22	0	0	0	0	0	28
COCCN(C(=O)c1ccc(N2C(=O)c3ccccc3C2=O)cc1)c1c(N)n(CC(C)C)c(=O)[nH]c1=O	-	-	-	-	0	-	-
COc1ccc(-c2csc(N(Cc3ccco3)C(=O)c3cccs3)n2)cc1	39	0	0	0	0	0	16
O=C1C=C(NCc2ccccc2)c2ccccc2C1=O	48	0	0	0	0	0	33
CS(=O)(=O)c1sc(C#N)c2c1C(=O)CC(c1ccccc1)C2 (centres undefined)	25	0	0	0	0	0	22
O=C(Nc1cccc(F)c1)c1c(O)c2cccc3c2n(c1=O)CCC3	18	0	0	0	-	0	0
Cc1ccc(C)n1Cc1ccc(C(=O)O)cc1	28	0	0	0	0	0	0
C#CCOCCOCCOCCNc1nc(N2CCN(C(=O)[C@H](Cc3ccc(O)cc3)n3cc([C@@H](N)C(C)CC)nn3)CC2)nc(N2CCN(C(=O)[C@H](Cc3cc4ccccc4[nH]3)n3cc([C@@H](N)CC(C)C)nn3)CC2)n1 (some centres undefined)	22	0	0	0	-	-	0
COc1ccc(OCc2cc(C(=O)NC(C)c3nc(C)cs3)no2)c(Cl)c1 (centres undefined)	-	-	-	-	0	-	-
O=C1CC(=O)N(c2cccc(F)c2)N1	22	0	0	0	0	0	0
CC(=O)Nc1cccc(-c2nc3ccccc3s2)c1	0	0	0	0	0	0	-
CCN(CC)C(=O)CSc1nc2cc3c(cc2c(=O)n1Cc1ccco1)OCO3	0	0	0	0	0	0	-
O=C(CSc1nc2ccccc2n1CCc1ccccc1)N1CCOCC1	0	0	0	0	0	0	-
O=C(Nc1ccccc1-c1nc2ccccc2[nH]1)c1ccc(N2C(=O)CCC2=O)cc1	0	0	0	0	0	0	-
CC1=NN(c2ccccc2)C(=O)/C1=C/c1cccs1	17	0	0	0	0	0	0
C=CCn1c(=O)c2c(nc3n2CCCN3CCc2ccc(OC)c(OC)c2)n(C)c1=O	-	-	0	-	0	-	-
CC(C)C(=O)N1CCC1(C)C(=O)Nc1ccc2[nH]ccc2c1 (centres undefined)	-	-	-	-	0	-	-
O=C(O)c1ccc(NS(=O)(=O)c2ccc3c(c2)C2C=CCC2C(c2ccccc2F)N3)cc1 (centres undefined)	32	0	-	0	0	0	37
O=C(c1cc(COc2ccc(F)c(F)c2)on1)N1CCN(C/C=C/c2ccccc2)CC1	-	-	0	-	0	-	-
